Key:
MCF7 = assay: Antiproliferative activity against human MCF7 cells expressing low levels of FGFR4 after 72 hrs by CCK8 assay; details: MCF7, 72 h
MDA-MB-453 [1] = assay: Antiproliferative activity against human MDA-MB-453 cells harboring FGFR4 Y367C mutant after 72 hrs by CCK8 assay; details: MDA-MB-453, 72 h
MDA-MB-231 = assay: Antiproliferative activity against human MDA-MB-231 cells expressing low levels of FGFR4 after 72 hrs by CCK8 assay; details: MDA-MB-231, 72 h
[2] = biological target: Fibroblast growth factor receptor 1 (Homo sapiens, UniProt P11362); assay: Inhibition of His-tagged cytoplasmic recombinant human FGFR1 (308 to 731 residues) expressed in baculovirus expression system using Tyr 4 peptide as substrate incubated for 1 hr by FRET-based Z'-Lyte assay
Fibroblast growth factor receptor 1, sequence (P11362 whole entry, the tested form may be a part): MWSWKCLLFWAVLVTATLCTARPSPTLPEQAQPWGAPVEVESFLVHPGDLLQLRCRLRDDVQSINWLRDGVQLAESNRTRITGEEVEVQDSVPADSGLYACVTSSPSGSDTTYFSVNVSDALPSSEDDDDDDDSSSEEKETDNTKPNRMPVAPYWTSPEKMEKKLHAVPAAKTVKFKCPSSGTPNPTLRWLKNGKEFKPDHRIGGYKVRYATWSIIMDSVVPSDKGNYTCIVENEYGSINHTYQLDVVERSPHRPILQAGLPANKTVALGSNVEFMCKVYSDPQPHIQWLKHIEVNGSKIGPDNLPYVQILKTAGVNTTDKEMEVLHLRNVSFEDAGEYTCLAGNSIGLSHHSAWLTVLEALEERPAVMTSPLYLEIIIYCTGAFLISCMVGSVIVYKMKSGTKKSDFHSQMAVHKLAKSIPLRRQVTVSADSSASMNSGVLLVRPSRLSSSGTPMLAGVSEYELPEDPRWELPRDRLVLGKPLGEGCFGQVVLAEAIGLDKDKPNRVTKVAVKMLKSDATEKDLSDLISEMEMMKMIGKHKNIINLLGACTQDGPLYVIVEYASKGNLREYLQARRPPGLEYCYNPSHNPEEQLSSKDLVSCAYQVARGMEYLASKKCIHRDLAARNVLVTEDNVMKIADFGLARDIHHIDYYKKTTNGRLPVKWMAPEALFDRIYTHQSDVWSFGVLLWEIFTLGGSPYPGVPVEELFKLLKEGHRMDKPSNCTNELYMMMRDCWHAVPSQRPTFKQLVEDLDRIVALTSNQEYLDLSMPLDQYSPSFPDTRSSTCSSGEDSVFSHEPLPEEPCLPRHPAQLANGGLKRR

[3] = biological target: Fibroblast growth factor receptor 3 (Homo sapiens, UniProt P22607); assay: Inhibition of His-tagged cytoplasmic recombinant human FGFR3 (399 to 806 residues) expressed in baculovirus expression system using Tyr 4 peptide as substrate incubated for 1 hr by FRET-based Z'-Lyte assay
Fibroblast growth factor receptor 3, sequence (P22607 whole entry, the tested form may be a part): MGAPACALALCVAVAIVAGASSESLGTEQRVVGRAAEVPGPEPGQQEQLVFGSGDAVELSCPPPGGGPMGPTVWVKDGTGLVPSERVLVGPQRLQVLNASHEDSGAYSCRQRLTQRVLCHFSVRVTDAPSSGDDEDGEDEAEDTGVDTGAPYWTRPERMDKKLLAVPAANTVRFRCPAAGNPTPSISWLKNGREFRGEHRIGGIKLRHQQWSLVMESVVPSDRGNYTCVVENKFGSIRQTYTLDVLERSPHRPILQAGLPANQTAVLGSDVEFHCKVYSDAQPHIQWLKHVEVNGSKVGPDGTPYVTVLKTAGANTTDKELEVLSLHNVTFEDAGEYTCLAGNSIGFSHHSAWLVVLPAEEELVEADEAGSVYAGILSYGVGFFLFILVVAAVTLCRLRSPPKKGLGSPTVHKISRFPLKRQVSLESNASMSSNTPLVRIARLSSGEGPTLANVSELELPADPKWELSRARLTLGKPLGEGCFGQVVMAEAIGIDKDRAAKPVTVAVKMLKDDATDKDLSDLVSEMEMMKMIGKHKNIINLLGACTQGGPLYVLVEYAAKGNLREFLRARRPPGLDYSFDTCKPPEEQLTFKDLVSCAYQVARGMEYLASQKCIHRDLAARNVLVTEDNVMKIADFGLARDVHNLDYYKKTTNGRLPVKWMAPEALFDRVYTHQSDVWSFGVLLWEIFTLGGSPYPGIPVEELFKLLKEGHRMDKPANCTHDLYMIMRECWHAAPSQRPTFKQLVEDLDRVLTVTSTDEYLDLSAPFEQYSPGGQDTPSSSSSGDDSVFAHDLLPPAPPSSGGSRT

[4] = biological target: Fibroblast growth factor receptor 2 (Homo sapiens, UniProt P21802); assay: Inhibition of His-tagged cytoplasmic recombinant human FGFR2 (403 to 822 residues) expressed in baculovirus expression system using Tyr 4 peptide as substrate incubated for 1 hr by FRET-based Z'-Lyte assay
Fibroblast growth factor receptor 2, sequence (P21802 whole entry, the tested form may be a part): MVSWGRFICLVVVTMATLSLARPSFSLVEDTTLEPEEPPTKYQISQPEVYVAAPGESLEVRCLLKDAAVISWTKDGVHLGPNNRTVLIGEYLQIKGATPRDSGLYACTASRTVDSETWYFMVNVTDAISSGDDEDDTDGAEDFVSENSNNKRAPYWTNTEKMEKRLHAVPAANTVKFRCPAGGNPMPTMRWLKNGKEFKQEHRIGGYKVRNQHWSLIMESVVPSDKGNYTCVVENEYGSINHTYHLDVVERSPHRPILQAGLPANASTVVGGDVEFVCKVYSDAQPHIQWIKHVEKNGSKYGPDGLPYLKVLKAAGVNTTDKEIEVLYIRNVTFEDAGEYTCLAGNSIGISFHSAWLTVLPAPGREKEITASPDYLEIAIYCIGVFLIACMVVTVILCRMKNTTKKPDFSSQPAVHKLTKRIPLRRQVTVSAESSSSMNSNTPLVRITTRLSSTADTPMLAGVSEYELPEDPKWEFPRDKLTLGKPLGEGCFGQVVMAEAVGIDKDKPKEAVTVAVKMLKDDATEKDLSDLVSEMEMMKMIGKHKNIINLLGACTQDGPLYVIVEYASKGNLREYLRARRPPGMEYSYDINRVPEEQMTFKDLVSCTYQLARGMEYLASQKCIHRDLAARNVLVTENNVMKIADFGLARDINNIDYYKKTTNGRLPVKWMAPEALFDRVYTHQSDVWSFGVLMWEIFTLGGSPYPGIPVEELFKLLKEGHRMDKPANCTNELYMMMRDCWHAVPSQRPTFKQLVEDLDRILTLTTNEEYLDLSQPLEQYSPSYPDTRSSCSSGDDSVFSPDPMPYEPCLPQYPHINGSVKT

[5] = biological target: T1, Fibroblast growth factor receptor 4 (Homo sapiens, UniProt P22455); assay: Inhibition of His-tagged cytoplasmic recombinant human FGFR4 ([…] residues) expressed in baculovirus expression system using Tyr 4 peptide as substrate incubated for 1 hr by FRET-based Z'-Lyte assay
Target sequence in this assay (P22455 whole entry): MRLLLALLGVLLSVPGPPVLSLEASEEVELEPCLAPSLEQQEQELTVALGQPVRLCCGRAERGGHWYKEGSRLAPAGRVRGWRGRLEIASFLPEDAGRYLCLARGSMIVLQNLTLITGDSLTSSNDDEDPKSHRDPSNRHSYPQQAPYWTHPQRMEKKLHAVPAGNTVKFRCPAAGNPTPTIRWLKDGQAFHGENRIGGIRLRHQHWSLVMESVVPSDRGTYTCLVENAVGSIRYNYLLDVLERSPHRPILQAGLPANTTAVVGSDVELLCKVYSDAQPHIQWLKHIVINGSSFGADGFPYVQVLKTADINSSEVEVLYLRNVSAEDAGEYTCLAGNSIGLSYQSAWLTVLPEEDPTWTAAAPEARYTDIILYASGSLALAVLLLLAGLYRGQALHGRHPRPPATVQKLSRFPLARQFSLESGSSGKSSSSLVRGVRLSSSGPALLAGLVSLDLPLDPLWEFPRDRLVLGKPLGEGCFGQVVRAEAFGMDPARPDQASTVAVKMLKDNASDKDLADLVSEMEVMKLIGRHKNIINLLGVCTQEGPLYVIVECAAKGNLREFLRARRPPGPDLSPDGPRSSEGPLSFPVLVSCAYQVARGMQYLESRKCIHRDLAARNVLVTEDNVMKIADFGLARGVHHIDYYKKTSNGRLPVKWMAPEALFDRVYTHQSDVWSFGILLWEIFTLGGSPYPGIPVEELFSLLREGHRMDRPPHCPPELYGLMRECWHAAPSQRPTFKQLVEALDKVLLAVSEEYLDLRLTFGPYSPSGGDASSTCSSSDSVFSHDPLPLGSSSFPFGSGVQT

MDA-MB-453 [6] = assay: Effect on total ERK1/2 levels in human MDA-MB-453 cells at 3 to 300 nM after 4 hrs by Western blot method; assay type: ADME, cell-based; details: mda-mb-453, 4 h, 0.3 µM
In short: (§1)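 MDA-MB-453 cells (FGFR4 Y367C) were treated with or without compound for 4 h at the indicated concentrations. Cells were then harvested, and total and phosphorylated FGFR4, FRS2, ERK1/2 and Akt were read by Western blot.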

[7] = biological target: T1, Fibroblast growth factor receptor 4; assay: Binding affinity to ATP binding site of human FGFR4 after 1 hr by qPCR method
In short: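 The Kd for FGFR4 was measured in an active-site-dependent competition binding assay against the ATP-binding site.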
Target sequence in this assay (P22455 whole entry): as above

[8] = biological target: G protein-coupled receptor kinase 4 (Homo sapiens) (UniProt P32298); assay: Inhibition of human GRK4 at 1 uM after 1 hr by KINOMEscan assay relative to control
G protein-coupled receptor kinase 4 (Homo sapiens), sequence (P32298 whole entry, looked up): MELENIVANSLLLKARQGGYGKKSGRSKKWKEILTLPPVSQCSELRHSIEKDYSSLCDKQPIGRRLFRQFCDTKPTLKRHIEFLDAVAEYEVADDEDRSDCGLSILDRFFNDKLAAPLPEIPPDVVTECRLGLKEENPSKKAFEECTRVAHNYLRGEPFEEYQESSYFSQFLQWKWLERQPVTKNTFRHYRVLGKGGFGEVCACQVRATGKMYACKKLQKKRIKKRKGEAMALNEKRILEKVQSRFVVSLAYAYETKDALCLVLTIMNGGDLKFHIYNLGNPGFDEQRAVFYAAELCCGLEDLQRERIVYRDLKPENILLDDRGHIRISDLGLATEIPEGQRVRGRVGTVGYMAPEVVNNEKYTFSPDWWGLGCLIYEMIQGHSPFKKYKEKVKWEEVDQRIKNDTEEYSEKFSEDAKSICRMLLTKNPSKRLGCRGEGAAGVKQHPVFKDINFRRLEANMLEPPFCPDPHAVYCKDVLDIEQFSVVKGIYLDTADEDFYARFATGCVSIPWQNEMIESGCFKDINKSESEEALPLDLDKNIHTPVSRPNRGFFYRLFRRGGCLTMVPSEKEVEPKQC
In short: (§2)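 Kinome-wide competition binding screen across 468 kinases, with compound at 1.0 µM.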

MDA-MB-453 [9] = assay: Induction of apoptosis in human MDA-MB-453 cells after 48 hrs by annexin V/[…] staining-based flow cytometric method; assay type: functional, cell-based
MDA-MB-453 [10] = assay: Effect on total AKT levels in human MDA-MB-453 cells at 3 to 300 nM after 4 hrs by Western blot method; assay type: ADME, cell-based; details: mda-mb-453, 4 h, 0.3 µM; in short: as §1
[11] = biological target: SRSF protein kinase 3 (Homo sapiens) (UniProt Q9UPE1); assay: Inhibition of human SRSF protein kinase 3 at 1 uM after 1 hr by KINOMEscan assay relative to control; in short: as §2
[12] = biological target: T1, Fibroblast growth factor receptor 4; details: 1 uM
Target sequence in this assay (P22455 22-802 limits assumed): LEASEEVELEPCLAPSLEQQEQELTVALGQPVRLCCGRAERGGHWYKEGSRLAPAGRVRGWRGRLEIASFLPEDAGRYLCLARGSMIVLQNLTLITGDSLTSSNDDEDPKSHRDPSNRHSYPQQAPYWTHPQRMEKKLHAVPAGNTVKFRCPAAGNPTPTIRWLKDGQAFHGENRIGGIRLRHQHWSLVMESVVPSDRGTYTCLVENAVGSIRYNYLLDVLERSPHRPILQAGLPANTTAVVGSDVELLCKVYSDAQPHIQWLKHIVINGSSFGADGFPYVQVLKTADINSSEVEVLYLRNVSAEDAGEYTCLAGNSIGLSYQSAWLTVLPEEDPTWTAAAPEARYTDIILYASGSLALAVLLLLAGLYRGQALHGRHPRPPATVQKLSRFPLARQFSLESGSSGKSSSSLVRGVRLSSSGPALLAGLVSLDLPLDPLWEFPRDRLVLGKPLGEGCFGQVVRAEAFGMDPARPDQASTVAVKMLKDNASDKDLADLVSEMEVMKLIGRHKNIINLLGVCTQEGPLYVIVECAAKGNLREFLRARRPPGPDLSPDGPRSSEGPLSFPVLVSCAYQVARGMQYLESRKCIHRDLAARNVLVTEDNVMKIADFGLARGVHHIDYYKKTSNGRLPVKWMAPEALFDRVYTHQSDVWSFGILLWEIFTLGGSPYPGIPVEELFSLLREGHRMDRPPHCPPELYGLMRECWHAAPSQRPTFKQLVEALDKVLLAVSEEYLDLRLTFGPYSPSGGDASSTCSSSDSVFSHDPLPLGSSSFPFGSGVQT

MDA-MB-453 [13] = assay: Effect on total FRS2 levels in human MDA-MB-453 cells at 3 to 300 nM after 4 hrs by Western blot method; assay type: ADME, cell-based; details: mda-mb-453, 4 h, 0.3 µM; in short: as §1
[14] = biological target: Calcium/calmodulin-dependent protein kinase type 1D (Homo sapiens) (UniProt Q8IU85); assay: Inhibition of human CAMK1D at 1 uM after 1 hr by KINOMEscan assay relative to control; in short: as §2
Calcium/calmodulin-dependent protein kinase type 1D (Homo sapiens), sequence (Q8IU85 whole entry, looked up): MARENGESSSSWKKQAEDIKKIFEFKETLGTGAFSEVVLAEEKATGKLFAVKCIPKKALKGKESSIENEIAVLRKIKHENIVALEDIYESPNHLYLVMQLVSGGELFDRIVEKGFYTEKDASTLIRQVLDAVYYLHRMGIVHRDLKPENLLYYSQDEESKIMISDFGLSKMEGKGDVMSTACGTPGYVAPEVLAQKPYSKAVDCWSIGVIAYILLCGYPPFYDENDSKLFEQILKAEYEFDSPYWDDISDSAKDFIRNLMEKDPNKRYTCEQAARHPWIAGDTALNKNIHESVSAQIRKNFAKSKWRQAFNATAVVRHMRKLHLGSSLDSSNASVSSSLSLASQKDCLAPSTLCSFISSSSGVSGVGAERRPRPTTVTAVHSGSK

SMILES	IC50 [2] [µM]	IC50 [3] [µM]	IC50 [4] [µM]	further results
C=CC(=O)Nc1cccc(C)c1Nc1ncc(OCc2c(Cl)c(OC)cc(OC)c2Cl)cn1				IC50 (MCF7): > 10 µM; IC50 (MDA-MB-453 [1]): 0.22 µM; IC50 (MDA-MB-231): > 10 µM
C=CC(=O)Nc1cccc(OC(C)C)c1Nc1ncc(OCc2c(Cl)c(OC)cc(OC)c2Cl)cn1	> 10	> 10	> 10	
C=CC(=O)Nc1cccc(C(F)(F)F)c1Nc1ncc(OCc2c(Cl)c(OC)cc(OC)c2Cl)cn1	> 10	> 10	> 10	
C=CC(=O)Nc1cccc(Cl)c1Nc1ncc(OC(C)c2c(Cl)c(OC)cc(OC)c2Cl)cn1 (stereo not given)		> 10	> 10	
C=CC(=O)Nc1ccc(C)cc1Nc1ncc(OCc2c(Cl)c(OC)cc(OC)c2Cl)cn1		> 10	> 10	
C=CC(=O)Nc1ccccc1Nc1ncc(OCc2c(Cl)c(OC)cc(OC)c2Cl)cn1		1.2	0.312	
C=CC(=O)Nc1cccc(C)c1Nc1ncc2cc(-c3c(Cl)c(OC)cc(OC)c3Cl)ccc2n1	0.24	0.244		IC50 (MCF7): 2.34 µM; IC50 (MDA-MB-453 [1]): 0.32 µM; IC50 (MDA-MB-231): 3.76 µM
C=CC(=O)Nc1cccc(OC)c1Nc1ncc(OCc2c(Cl)c(OC)cc(OC)c2Cl)cn1		> 10	> 10	IC50 (MCF7): 1.18 µM; IC50 (MDA-MB-453 [1]): 0.21 µM; IC50 (MDA-MB-231): 2.14 µM
C=CC(=O)Nc1cccc(CC)c1Nc1ncc(OCc2c(Cl)c(OC)cc(OC)c2Cl)cn1		> 10	> 10	
C=CC(=O)Nc1cccc(OCC)c1Nc1ncc(OCc2c(Cl)c(OC)cc(OC)c2Cl)cn1	> 10	> 10	> 10	
C=CC(=O)Nc1cc(C)ccc1Nc1ncc(OCc2c(Cl)c(OC)cc(OC)c2Cl)cn1		> 10	> 10	
C=CC(=O)Nc1cccc(C)c1Nc1ncc(NCc2c(Cl)c(OC)cc(OC)c2Cl)cn1		> 10	> 10	
C=CC(=O)Nc1c(C)cccc1Nc1ncc(OCc2c(Cl)c(OC)cc(OC)c2Cl)cn1		> 10	> 10	IC50 [5]: > 10 µM
C=CC(=O)Nc1cc(C(F)(F)F)cc(Cl)c1Nc1ncc(OCc2c(Cl)c(OC)cc(OC)c2Cl)cn1	> 10	> 10	> 10	
C=CC(=O)Nc1cccc(Cl)c1Nc1ncc(OCc2ccccc2Cl)cn1	> 10	> 10	> 10	
C=CC(=O)Nc1cc(Cl)cc(Cl)c1Nc1ncc(OCc2c(Cl)c(OC)cc(OC)c2Cl)cn1		> 10	> 10	IC50 (MCF7): > 10 µM; IC50 (MDA-MB-453 [1]): 0.87 µM; IC50 (MDA-MB-231): > 10 µM
C=CC(=O)Nc1cc(F)cc(Cl)c1Nc1ncc(OCc2c(Cl)c(OC)cc(OC)c2Cl)cn1	> 10	> 10	> 10	IC50 (MCF7): > 10 µM; Activity (MDA-MB-453 [6]): Non-Toxic; IC50 (MDA-MB-453 [1]): 0.38 µM; Kd [7]: 0.0033 µM; inhibition [8]: 92.8%; IC50 [5]: 0.0026 µM; IC50 (MDA-MB-231): > 10 µM; Activity (MDA-MB-453 [9]): Dose-dependent effect; Activity (MDA-MB-453 [10]): Non-Toxic; inhibition [11]: 88%; inhibition [12]: 99.5%; Activity (MDA-MB-453 [13]): Non-Toxic; inhibition [14]: 94.7%
CCC(=O)Nc1cccc(Cl)c1Nc1ncc(OCc2c(Cl)c(OC)cc(OC)c2Cl)cn1		> 10	> 10	IC50 [5]: > 10 µM
C=CC(=O)Nc1cccc(F)c1Nc1ncc(OCc2c(Cl)c(OC)cc(OC)c2Cl)cn1		4.3	0.397	

Second part, led by results:

IC50 [2] [µM]	IC50 [3] [µM]	IC50 [4] [µM]	SMILES	further results
	> 10	> 10	C=CC(=O)Nc1cccc(Cl)c1Nc1ncc(OCc2c(Cl)ccc(OC)c2Cl)cn1	
	> 10	> 10	C=CC(=O)Nc1cccc(Cl)c1Nc1ncc(OCc2c(Cl)c(OC)cc(OC)c2Cl)cn1	IC50 (MCF7): > 10 µM; IC50 (MDA-MB-453 [1]): 0.65 µM; IC50 (MDA-MB-231): > 10 µM
> 10	> 10	> 10	C=CC(=O)Nc1cccc(Cl)c1Nc1ncc(OCc2c(Cl)cccc2Cl)cn1	
	> 10	> 10	C=CC(=O)Nc1cccc(Cl)c1Nc1ncc(OCc2cc(OC)ccc2Cl)cn1	
	> 10	> 10	C=CC(=O)Nc1cccc(Cl)c1Nc1ncc(OCc2cc(OC)cc(OC)c2)cn1	
	> 10	> 10	C=CC(=O)Nc1cccc(Cl)c1Nc1ncc(OCc2cc(OC)cc(OC)c2Cl)cn1	
	> 10	> 10	C=CC(=O)Nc1cccc(Cl)c1Nc1ncc(OCc2cccc(OC)c2Cl)cn1	
> 10	> 10	> 10	C=CC(=O)Nc1cccc(Cl)c1Nc1ncc(OCc2cccc(OC)c2)cn1	

Reference: ChEMBL document CHEMBL3997853, “2-Aminopyrimidine Derivatives as New Selective Fibroblast Growth Factor Receptor 4 (FGFR4) Inhibitors” (ACS Med Chem Lett, 2017)
